Calls of active or inactive are those of the source.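 Rule for the calls, unless noted: active = GFP response above 150% of the DMSO level; inconclusive = fewer than 70 events counted for a yeast strain; inactive = the rest.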
Columns and labels:
[1] = RPL19A-GFP modulators, yeast TOR pathway, confirmation, cell-based, S. cerevisiae, flow cytometry, cherry picks, mother/daughter gates (AID 2270;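 active = GFP response below 50% of the DMSO control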); settings: S. cerevisiae RPL19A-GFP strain, 3 h, at 10 µM, stronger effect = lower value, 100 = same GFP as DMSO wells
[2] = LAP4-GFP expression modulators in yeast, confirmation, cell-based, cherry picks, flow cytometry, mother/daughter gates (AID 2271;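 active = GFP response above 150% of the DMSO control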;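 note: ratio of sample to DMSO plate mean so 100% equals DMSO level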); settings: S. cerevisiae LAP4-GFP strain, 3 h, at 10 µM, stronger effect = higher value, 100 means same as DMSO control
Procedure, shortened: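 Test system: GFP-fusion yeast strain. Medium: synthetic complete (SC) yeast growth medium. Timing: 3 h treatment at 30 °C with rotation. Measured by: GFP by flow cytometry. Control set: positive rapamycin (400 ng/mL), negative DMSO.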

[3] = modulators of MEP2-GFP levels in yeast, confirmation, S. cerevisiae, flow cytometry GFP, cherry picks (AID 2272;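 active = GFP response above 150% of the DMSO control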;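 note: ratio of well signal to plate DMSO mean so 100% equals DMSO level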); settings: S. cerevisiae MEP2-GFP strain, 3 h, at 10 µM, stronger effect = higher value
[4] = AGP1-GFP expression modulators, hit retest, confirmation, cell-based, flow cytometry, S. cerevisiae, cherry picks (AID 2273);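 note: median GFP channel fluorescence over the whole cell population gate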; settings: S. cerevisiae AGP1-GFP strain, 3 h, at 10 µM
[5] = modulators of CIT2-GFP expression in yeast, confirmation, S. cerevisiae, GFP fusion, cherry picks, mother/daughter gates (AID 2274); settings: S. cerevisiae CIT2-GFP strain, flow cytometry, 3 h, at 10 µM, stronger effect = higher value
[6] = measured here: daughter cell gate
[7] = measured here: mother cell gate
[8] = measured here: daughter cell gate response
[9] = measured here: mother cell gate response

| Compound | GFP response vs DMSO [1] | GFP response vs DMSO [1, 6] | GFP response vs DMSO [1, 7] | GFP response relative to DMSO [2] | GFP response relative to DMSO [2, 8] | GFP response relative to DMSO [2, 9] | GFP response vs DMSO [3] | GFP response, % of DMSO [4] | GFP response, % of DMSO [5] | GFP response, % of DMSO [5, 6] | GFP response, % of DMSO [5, 7] |
| --- | --- | --- | --- | --- | --- | --- | --- | --- | --- | --- | --- |
| Cc1cc(C)c2c(c1)/C(=C/C(=O)c1ccc(Br)s1)C(=O)N2 | 104% (inactive) | 102% | 103% | 99.5% (inactive) | 101% | 102% | 105% (inactive) | 97.8% (inactive) | 94.4% (inactive) | 93.8% | 94.4% |
| Oc1ccc(N=Nc2ccccc2)o1 | 111% (inactive) | 113% | 106% | 180% (active) | 153% | 173% | 124% (inactive) | 111% (inactive) | 118% (inactive) | 119% | 110% |
| Oc1c(Br)cc(Br)cc1C=Nc1cccc2ncccc12 | 104% (inactive) | 93.9% | 98.6% | 125% (inactive) | 110% | 126% | 103% (inactive) | 95.7% (inactive) | 97.3% (inactive) | 99.2% | 89.5% |
| CCCCNc1c(-c2ccc(SC(C)CC)cc2)nc2ccccn12 (stereo not drawn) | 94.2% (inactive) | 88.6% | 95.8% | 120% (inactive) | 114% | 124% | 109% (inactive) | 93.3% (inactive) | 92.6% (inactive) | 89.9% | 91.4% |
| COc1ccc(CCNC2=C(Cl)C(=O)N(CCc3ccccc3)C2=O)cc1OC | 101% (inactive) | 102% | 102% | 103% (inactive) | 105% | 103% | 102% (inactive) | 97.4% (inactive) | 107% (inactive) | 99.7% | 103% |
| CCn1c(=O)c(C(=O)NCc2ccc(OC)c(OC)c2)c(O)c2ccccc21 | 97.6% (inactive) | 99.1% | 99.2% | 94.1% (inactive) | 92.8% | 94% | 100% (inactive) | 103% (inactive) | 105% (inactive) | 106% | 106% |
| CCOC(=O)C1=C(C)N=C2SC(C(=O)OC)=CC(=O)N2C1c1ccc(F)cc1 (stereo not drawn) | 103% (inactive) | 101% | 100% | 119% (inactive) | 110% | 124% | 91.3% (inactive) | 90.2% (inactive) | 96.5% (inactive) | 94.8% | 94.4% |
| CC(C(=O)NCCc1ccc(F)cc1)N1CCN(Cc2ccccc2)CC1 (stereo not drawn) | 96.5% (inactive) | 97% | 96.8% | 98.7% (inactive) | 100% | 101% | 102% (inactive) | 98.5% (inactive) | 95.2% (inactive) | 96.5% | 95.5% |

Source: PubChem BioAssay
